In assay [1] the target is Human immunodeficiency virus type 1 reverse transcriptase (Human immunodeficiency virus 1, UniProt Q72547). Kind of assay: Ability to inhibit HIV-1 Reverse Transcriptase (RT) using an rC-dG template/primer.
Assay [2] concerns MT4. Kind of assay: Concentration of compound which inhibited greater than 95% the spread of infection of cultured MT-4 cells. Type of assay: functional, Homo sapiens. In short, it runs like this: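 MT-4 cells infected with HIV-1 strain IIIb. The spread of infection was measured by p24 core antigen ELISA. The CIC95 is the lowest compound concentration that inhibited spread of infection by more than 95%.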

In assay [3] the test system is MT4. Kind of assay: Compound was evaluated for the anti-viral activity against cultured MT-4 cells. The format is functional, Homo sapiens.

Structures are written as SMILES.

As a reminder, the IC50 is the point on the concentration scale where inhibition reaches its midpoint. Read a high IC50 as weaker potency in that assay. For `O=C1Nc2ccc(Cl)cc2C(C#Cc2ccccc2)(C2CC2)N1` (stereo not drawn), in assay [1], the IC50 worked out at 17.7 nM. The compound further had a ClC95 in the assay with MT4 [2] of 100 nM.
In turn, `O=C1Nc2ccc(Cl)cc2[C@@](C#Cc2ccccn2)(C2CC2)N1` came in with an IC50 in assay [1] of 12 nM.
`O=C1Nc2ccc(Cl)cc2C(C#Cc2cccnc2)(C2CC2)N1` (stereo not drawn) returned an IC50 in assay [1] of 64.5 nM.
The same measure, in the same setting: then `O=C1Nc2ccc(Cl)cc2[C@](C#Cc2ccccn2)(C2CC2)N1`, with 9300 nM.
`O=C1Nc2ccc(Cl)cc2C(C#Cc2ccccn2)(C2CC2)N1` (stereo not drawn) gave an IC50 in assay [1] of 23.2 nM. Besides, the ClC95 in the assay with MT4 [2] came out at 25 nM.
With `N#Cc1ccccc1C#CC1(C2CC2)NC(=O)Nc2ccc(Cl)cc21` (stereo not drawn), 10.8 nM corresponded to half-maximal inhibition in assay [1] (IC50). In the assay with MT4 [3], the ClC95 turned out to be 12 nM.
As to `O=C1Nc2ccc(Cl)cc2C(C#Cc2cc([N+](=O)[O-])ccn2)(C2CC2)N1` (stereo not drawn), in assay [1], the IC50 is > 10000 nM.
As to `Cc1ccnc2c1NC(=O)c1cccnc1N2C1CC1` [NEVIRAPINE], in the assay with MT4 [3], the ClC95 was 100 nM.
In the case of `O=C1Nc2ccc(Cl)cc2C(C#Cc2ncccn2)(C2CC2)N1` (stereo not drawn), the IC50 in assay [1] was 130 nM.
In the assay on MT4 [3], `CCc1cc(NCc2nc3c(Cl)ccc(Cl)c3o2)c(O)nc1C` [L-697661] gave a ClC95 of 50 nM.
With `O=C1Nc2ccc(Cl)cc2C(C#Cc2nccs2)(C2CC2)N1` (stereo not drawn), the IC50 in assay [1] was found to be 10.9 nM. In the assay on MT4 [3], this compound showed a ClC95 of 12 nM.
In turn, `O=C1Nc2ccc(Cl)cc2C(C#Cc2cncnc2)(C2CC2)N1` (stereo not drawn) yielded an IC50 in assay [1] of 1500 nM.
In assay [1], `O=C1Nc2ccc(Cl)cc2C(C#Cc2ccco2)(C2CC2)N1` (stereo not drawn) returned a half-inhibitory concentration (IC50) of 9.2 nM.
Same read-out and setting: in the case of `O=C1Nc2ccc(Cl)cc2C(C#Cc2cnccn2)(C2CC2)N1` (stereo not drawn) it was 270 nM; in that of `O=C1Nc2ccc(Cl)cc2C(C#Cc2ccncc2)(C2CC2)N1` (stereo not drawn), 450 nM; in that of `CN1C(=O)Nc2ccc(Cl)cc2C1(C#Cc1ccccn1)C1CC1` (stereo not drawn), 19.6 nM.
In assay [1], `CC(C)=CCN1Cc2cccc3nc(S)n(c23)C[C@H]1C` yielded an IC50 of 70 nM. In the assay with MT4 [3], this compound registered a ClC95 of 200 nM.
Consider `O=C1Nc2ccc(Cl)cc2C(C#Cc2ccccc2[N+](=O)[O-])(C2CC2)N1` (stereo not drawn), for which the IC50 in assay [1] stood at 12.8 nM.

(Values after ChEMBL document CHEMBL1127598, “Synthesis of a series of 4-(arylethynyl)-6-chloro-4-cyclopropyl-3,4-dihydroquinazolin-2(1H)-ones as novel non-nucleoside HIV-1 reverse transcriptase inhibitors” (J Med Chem, 1994).)
